According to ChEMBL document CHEMBL4622843, “Synthesis, state-of-the-art NMR-binding and molecular modeling study of new benzimidazole core derivatives as Pin1 inhibitors: Targeting breast cancer” (Bioorg Med Chem, 2020):
Activity calls are given as the source filed them. The calls are words filed in the database; no cut-off is given here.

Key:
MCF7 [1] = assay: Cytotoxicity against human MCF7 cells assessed as reduction in cell viability after 24 hrs by MTT assay; assay type: functional, cell-based; conditions: MCF7, 24 h
[2] = Solubility of the compound in 95% PBS buffer/5% DMSO; assay type: physicochemical
[3] = target: Peptidyl-prolyl cis-trans isomerase NIMA-interacting 1 (Homo sapiens) (UniProt Q13526); assay: Binding affinity to recombinant human 15N-labelled N-terminal 6His-tagged Pin1 expressed in Escherichia coli BL21 (DE3) cells at 1:10 ratio of protein to compound by 2D 15N-1H HSQC NMR spectroscopy
Outline: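 Pin1 and compound at a 1:10 protein:compound ratio, compound partially dissolved in 95% buffer/5% DMSO. A reference HSQC spectrum was recorded with DMSO only and compared with ligand-containing spectra.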

MCF7 [4] = assay: Induction of apoptosis in human MCF7 cells assessed as late apoptotic cells at 10 mg/ml after 24 hrs by AnnexinV-FITC/propidium iodide staining based flow cytometry analysis (reference value: 0.19%); assay type: functional
MCF7 [5] = assay: Cell cycle arrest in human MCF7 cells assessed as accumulation at S phase at 10 mg/ml after 24 hrs by Annexin V-FITC/propidium iodide staining based flow cytometry (reference value: 38.15%); assay type: functional
MCF7 [6] = assay: Induction of apoptosis in human MCF7 cells assessed as early apoptotic cells at 10 mg/ml after 24 hrs by AnnexinV-FITC/propidium iodide staining based flow cytometry analysis (reference value: 0.41%); assay type: functional
MCF7 [7] = assay: Cell cycle arrest in human MCF7 cells assessed as accumulation at G0/G1 phase at 10 mg/ml after 24 hrs by Annexin V-FITC/propidium iodide staining based flow cytometry (reference value: 56.38%); assay type: functional
MCF7 [8] = assay: Cell cycle arrest in human MCF7 cells assessed as accumulation at G2/M phase at 10 mg/ml after 24 hrs by Annexin V-FITC/propidium iodide staining based flow cytometry (reference value: 5.47%); assay type: functional
MCF7 [9] = assay: Cell cycle arrest in human MCF7 cells assessed as accumulation at PreG1 phase at 10 mg/ml after 24 hrs by Annexin V-FITC/propidium iodide staining based flow cytometry (reference value: 1.04%); assay type: functional
MCF7 [10] = assay: Induction of apoptosis in human MCF7 cells assessed as necrotic cells at 10 mg/ml after 24 hrs by AnnexinV-FITC/propidium iodide staining based flow cytometry analysis (reference value: 0.44%); assay type: functional

Peptidyl-prolyl cis-trans isomerase NIMA-interacting 1 (Homo sapiens), sequence (Q13526 whole entry): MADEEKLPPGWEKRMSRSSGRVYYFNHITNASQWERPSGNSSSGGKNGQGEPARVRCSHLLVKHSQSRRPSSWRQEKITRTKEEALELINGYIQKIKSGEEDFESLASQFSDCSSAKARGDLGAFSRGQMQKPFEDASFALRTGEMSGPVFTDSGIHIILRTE

Row | Compound | IC50 (MCF7 [1]) [µM] | also measured
1 | CCN(CC)C(=S)SCc1nc2cc(Cl)c(Cl)cc2[nH]1 | 12.6 | 
2 | c1ccc2[nH]c(SCCCN3CCNCC3)nc2c1 | 91.7 | 
3 | c1ccc2[nH]c(SCCCN3CCOCC3)nc2c1 | 82.9 | 
4 | COc1ccc(N2CCN(CCCSc3nc4cc(Cl)ccc4[nH]3)CC2)cc1 | 38.5 | 
5 | COc1ccc(N2CCN(C(=S)SCc3nc4cc(Cl)c(Cl)cc4[nH]3)CC2)cc1 | 19.9 | 
6 | CCOc1ccccc1N1CCN(CCCSc2nc3ccccc3[nH]2)CC1 | 32.7 | 
7 | CN1CCN(CCCSc2nc3ccccc3[nH]2)CC1 | 77.9 | 
8 | Clc1cccc(N2CCN(CCCSc3nc4cc(Cl)ccc4[nH]3)CC2)c1 | 61.4 | 
9 | S=C(SCc1nc2cc(Cl)c(Cl)cc2[nH]1)N1CCOCC1 | 5.7 | solubility [2]: Soluble; Activity [3]: Active
10 | CCOc1ccccc1N1CCN(C(=S)SCc2nc3cc(Cl)c(Cl)cc3[nH]2)CC1 | 16.2 | 
11 | CN1CCN(CCCSc2nc3cc(Cl)ccc3[nH]2)CC1 | 13.9 | 
12 | COc1ccc(N2CCN(CCCSc3nc4ccccc4[nH]3)CC2)cc1 | 6.84 | solubility [2]: Soluble; Activity [3]: Active
13 | COc1ccc(N2CCN(C(=S)SCc3nc4cc(C)c(C)cc4[nH]3)CC2)cc1 | 46 | 
14 | CCOc1ccccc1N1CCN(C(=S)SCc2nc3cc(C)c(C)cc3[nH]2)CC1 | 5.58 | Activity (MCF7 [4]): 17.01%; Activity (MCF7 [5]): 32.42%; Activity (MCF7 [6]): 7.36%; Activity (MCF7 [7]): 39.72%; Activity (MCF7 [8]): 27.86%; Activity (MCF7 [9]): 27.28%; Activity (MCF7 [10]): 2.91%
15 | CN1CCN(C(=S)SCc2nc3cc(Cl)c(Cl)cc3[nH]2)CC1 | 30.5 | 
16 | Cc1cc2nc(CSC(=S)N3CCCCC3)[nH]c2cc1C | 9.55 | solubility [2]: Soluble; Activity [3]: Active
17 | ClCCCSc1nc2cc(Cl)ccc2[nH]1 | 24.1 | 
18 | CCOc1ccccc1N1CCN(CCCSc2nc3cc(Cl)ccc3[nH]2)CC1 | 27.7 | 
19 | S=C(SCc1nc2cc(Cl)c(Cl)cc2[nH]1)N1CCCCC1 | 42.8 | 
20 | Clc1cccc(N2CCN(CCCSc3nc4ccccc4[nH]3)CC2)c1 | 54.6 | 
